Experimental data as given in ChEMBL document CHEMBL1145607, “Design, synthesis and evaluation of 2-phenyl-1H-benzo[d]imidazole-4,7-diones as vascular smooth muscle cell proliferation inhibitors” (Bioorg Med Chem Lett, 2008).
Active and inactive are the calls of the source. The calls are words filed in the database; no cut-off is given here.

How the values were obtained:
[1] = Antiproliferative activity against PDGF-induced rat aortic VSMC by colorimetric assay; type: functional, tissue-based; settings: Aorta
Outline: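 Rat aortic SMCs stimulated with PDGF; inhibition of proliferation read by a colorimetric assay; IC50 values determined by comparison to mycophenolic acid as standard agent.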

[2] = Cell cycle arrest in rat aortic VSMC assessed as DNA accumulation at G0/G1 phase at 1 ug/ml after 48 hrs relative to control; type: functional, cell-based
Outline: (§1)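 Cultured SMCs treated with 1 µg/mL for 48 h alongside a vehicle-treated control; DNA content per cell-cycle phase analysed by flow cytometry.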

VSMC [3] = experiment: Effect on cyclin D1 protein expression in rat aortic VSMC at 1 ug/ml after 48 hrs by Western blot; type: functional, tissue-based; settings: Aorta
Outline: (§2)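 Total cell lysates from cultured SMCs treated with 1 µg/mL for 48 h; PCNA, cyclin A, cyclin D1, pRb (also cdk 2) probed by Western blot.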

VSMC [4] = experiment: Antiproliferative activity against PDGF-induced rat aortic VSMC assessed as cell density at 1 ug/ml after 48 hrs by phase-contrast microscope; type: functional, cell-based
Outline: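 Cultured rat aortic SMCs exposed to 1 µg/mL test agent or DMSO vehicle alone for 48 h; cell density judged by observation and photography under a phase-contrast microscope.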

Rattus norvegicus = species on record: Rattus norvegicus; experiment: Inhibition of ERK phosphorylation in rat aortic VSMC at 1 ug/ml after 1 hr; type: tissue-based; settings: Aorta
Outline: (§3)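 Cultured SMCs exposed to test agent for 1 h; phosphorylated ERK and phosphorylated Akt examined by Western blot.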

[5] = Cell cycle arrest in rat aortic VSMC assessed as DNA accumulation at S phase at 1 ug/ml after 48 hrs relative to control; type: functional, cell-based; outline: as §1
VSMC [6] = experiment: Effect on pRb protein expression in rat aortic VSMC at 1 ug/ml after 48 hrs by Western blot; type: functional, tissue-based; settings: Aorta; outline: as §2
[7] = Down-regulation of cyclin A protein expression in rat aortic VSMC at 1 ug/ml after 48 hrs by Western blot; type: functional, tissue-based; settings: Aorta; outline: as §2
[8] = Cell cycle arrest in rat aortic VSMC assessed as DNA accumulation at G2/M phase at 1 ug/ml after 48 hrs relative to control; type: functional, cell-based; outline: as §1
[9] = Down-regulation of PCNA protein expression in rat aortic VSMC at 1 ug/ml after 48 hrs by Western blot; type: functional, tissue-based; settings: Aorta; outline: as §2
[10] = target: RAC-alpha serine/threonine-protein kinase (Rattus norvegicus) (UniProt P47196); experiment: Inhibition of Akt phosphorylation in rat aortic VSMC at 1 ug/ml after 1 hr; type: tissue-based; settings: Aorta; outline: as §3
Chain of RAC-alpha serine/threonine-protein kinase (Rattus norvegicus) (P47196 whole entry): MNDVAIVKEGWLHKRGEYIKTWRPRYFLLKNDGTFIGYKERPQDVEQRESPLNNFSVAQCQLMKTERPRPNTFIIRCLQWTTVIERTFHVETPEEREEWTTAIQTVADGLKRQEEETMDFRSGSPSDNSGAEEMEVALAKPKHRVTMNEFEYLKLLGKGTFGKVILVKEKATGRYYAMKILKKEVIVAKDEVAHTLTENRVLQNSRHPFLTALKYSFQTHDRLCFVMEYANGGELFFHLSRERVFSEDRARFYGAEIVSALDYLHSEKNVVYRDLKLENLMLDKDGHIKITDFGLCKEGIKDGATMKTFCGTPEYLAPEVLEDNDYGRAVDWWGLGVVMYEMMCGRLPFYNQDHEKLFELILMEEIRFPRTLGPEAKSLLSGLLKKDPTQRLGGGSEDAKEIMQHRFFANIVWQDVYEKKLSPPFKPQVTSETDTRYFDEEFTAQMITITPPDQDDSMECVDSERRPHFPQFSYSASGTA

| SMILES | IC50 [1] [µM] | other results |
| --- | --- | --- |
| O=C1C(Cl)=C(Nc2ccc(C(F)(F)F)cc2)C(=O)c2[nH]c(-c3ccccc3)nc21 | 9.4 | – |
| O=C1C(Cl)=C(Sc2ccc(O)cc2)C(=O)c2[nH]c(-c3ccccc3)nc21 | 2 | – |
| Cc1cccc(SC2=C(Cl)C(=O)c3nc(-c4ccccc4)[nH]c3C2=O)c1 | 2 | – |
| O=C1C(Cl)=C(Sc2ccccc2)C(=O)c2[nH]c(-c3ccccc3)nc21 | 1.5 | – |
| O=C1C(Cl)=C(Nc2ccc(C(F)(F)F)cc2)C(=O)c2[nH]c(-c3ccccn3)nc21 | 1 | – |
| CCOc1ccc(NC2=C(Cl)C(=O)c3nc(-c4ccccc4)[nH]c3C2=O)cc1 | 50 | – |
| O=C1C(Cl)=C(Sc2ccc(Br)cc2)C(=O)c2[nH]c(-c3ccccn3)nc21 | 12 | – |
| COc1c(C)c2c(c(O)c1C/C=C(\C)CCC(=O)O)C(=O)OC2 [MYCOPHENOLIC ACID] | 1 | – |
| O=C1C(Cl)=C(Nc2ccc(OC(F)(F)F)cc2)C(=O)c2[nH]c(-c3ccccn3)nc21 | 20 | – |
| O=C1C(Cl)=C(Sc2ccc(Br)cc2)C(=O)c2[nH]c(-c3ccccc3)nc21 | 1.5 | – |
| O=C1C(Cl)=C(Nc2ccc(F)cc2)C(=O)c2[nH]c(-c3ccccn3)nc21 | 9.4 | – |
| COc1ccc(NC2=C(Cl)C(=O)c3nc(-c4ccccc4)[nH]c3C2=O)cc1 | 2 | – |
| COc1ccc(NC2=C(Cl)C(=O)c3nc(-c4ccncc4)[nH]c3C2=O)cc1 | 50 | – |
| O=C1C(Cl)=C(Nc2ccc(Br)cc2)C(=O)c2[nH]c(-c3ccncc3)nc21 | 100 | – |
| COc1ccc(NC2=C(Cl)C(=O)c3nc(-c4ccccn4)[nH]c3C2=O)cc1 | 20 | – |
| O=C1C(Cl)=C(Nc2ccc(F)cc2)C(=O)c2[nH]c(-c3ccncc3)nc21 | 50 | – |
| COc1ccc(SC2=C(Cl)C(=O)c3nc(-c4ccccn4)[nH]c3C2=O)cc1 | 4.2 | – |
| O=C1C(Cl)=C(Nc2ccc(OC(F)(F)F)cc2)C(=O)c2[nH]c(-c3ccccc3)nc21 | 1.5 | – |

| SMILES | IC50 [1] [µM] | other results |
| --- | --- | --- |
| Cc1ccc(NC2=C(Cl)C(=O)c3nc(-c4ccccc4)[nH]c3C2=O)cc1C | 3 | – |
| O=C1C(Cl)=C(Nc2ccccc2)C(=O)c2[nH]c(-c3ccccc3)nc21 | 4 | – |
| COc1ccc(NC2=C(Cl)C(=O)c3nc(-c4cccnc4)[nH]c3C2=O)cc1 | 42 | – |
| CCc1ccc(NC2=C(Cl)C(=O)c3nc(-c4ccccc4)[nH]c3C2=O)cc1 | 10.7 | – |
| O=C1C(Cl)=C(Nc2ccc(Br)cc2)C(=O)c2[nH]c(-c3ccccn3)nc21 | 6.5 | – |
| O=C1C(Cl)=C(Nc2ccc(Cl)cc2)C(=O)c2[nH]c(-c3ccccc3)nc21 | 5.3 | – |
| Cc1ccc(SC2=C(Cl)C(=O)c3nc(-c4ccccn4)[nH]c3C2=O)cc1 | 2.5 | – |
| Cc1ccc(SC2=C(Cl)C(=O)c3nc(-c4ccccc4)[nH]c3C2=O)cc1 | 1 | – |
| O=C1C(Cl)=C(Nc2ccc(Cl)cc2)C(=O)c2[nH]c(-c3ccncc3)nc21 | 25 | – |
| O=C1C(Cl)=C(Nc2ccc(Br)cc2)C(=O)c2[nH]c(-c3cccnc3)nc21 | 50 | – |
| O=C1C(Cl)=C(Nc2ccc(Cl)cc2)C(=O)c2[nH]c(-c3ccccn3)nc21 | 12.1 | – |
| O=C1C(Cl)=C(Nc2ccc(Cl)cc2)C(=O)c2[nH]c(-c3cccnc3)nc21 | 20 | – |
| O=C1C(Cl)=C(Nc2ccc(F)cc2)C(=O)c2[nH]c(-c3cccnc3)nc21 | 21 | – |
| Cc1ccc(NC2=C(Cl)C(=O)c3nc(-c4ccccn4)[nH]c3C2=O)cc1 | 50 | – |
| Cc1ccc(NC2=C(Cl)C(=O)c3nc(-c4ccccc4)[nH]c3C2=O)cc1 | 3 | – |
| CCc1ccc(SC2=C(Cl)C(=O)c3nc(-c4ccccn4)[nH]c3C2=O)cc1 | 7 | – |
| O=C1C(Cl)=C(Sc2ccc(Cl)cc2)C(=O)c2[nH]c(-c3ccccn3)nc21 | 4 | – |
| COc1ccc(SC2=C(Cl)C(=O)c3nc(-c4ccccc4)[nH]c3C2=O)cc1 | 1 | Activity [2]: 59.6%; Activity (VSMC [3]): Active; Activity (VSMC [4]): Active; Activity (Rattus norvegicus): Active; Activity [5]: 22.4%; Activity (VSMC [6]): Active; Activity [7]: Active; Activity [8]: 8%; Activity [9]: Active; Activity [10]: Active |
